For assay [1], the system named is Mus musculus. In words: The compound tested in vivo for inhibition of spontaneous activity(SA). The class given is functional. A digest of the protocol: (§1)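 Mice dosed iv by tail vein in ethanol:emulphor:saline 1:1:18. Tail flick to heat measured at 4 min, with 2-4 s baseline and 10 s cut-off, expressed as %MPE. Same mice then placed in photocell cages; beam breaks counted over 10 min and expressed as % of control. 6 mice/dose. ED50 from probit versus log dose by least-squares regression.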

Assay [2] deals with Mus musculus. The assay can be described thus: The compound tested in vivo for ring immobility (RI). The class given is functional. A digest of the protocol:
(§2)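 Separate mice dosed iv by tail vein in ethanol:emulphor:saline 1:1:18. Rectal temperature taken by thermistor probe before and 4 min after injection; the change was recorded. Mice then placed on a 5.5-cm ring 16 cm high; time motionless over 5 min was taken as % of 300 s. Immobility ED50 from probit-log dose regression.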

The target in assay [3] is T1, Cannabinoid receptor 1 (Rattus norvegicus, UniProt P20272). In words: The compound was tested for Ki value against rat whole brain P2 membrane preparation in presence of enzyme inhibitor PMSF. A digest of the protocol:
(§3)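 Rat whole-brain P2 membranes (100-150 µg protein) incubated 1 h at 30 °C with 1 nM [3H]CP-55,940 and analogue at 1 nM-10 µM, with or without PMSF (50 µM). Buffer: 50 mM Tris-HCl, 1 mM EDTA, 3 mM MgCl2, 5 mg/mL BSA; ethanol ≤0.4%. Nonspecific binding with 1 µM CP-55,940. Stopped with ice-cold buffer, then rapid filtration on PEI-treated filters. Triplicates; 3-6 experiments; mean ± SE.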

In assay [4] the test system is Mus musculus. In words: The compound tested in vivo for antinociception as measured by tail flick response(TF). In kind it is functional. A digest of the protocol:
as §1

In assay [5] the test system is Mus musculus. In words: The compound tested in vivo for hypothermia as changes in rectal temperature (RT). The class given is functional. A digest of the protocol: as §2
The target of assay [6] is T1, Cannabinoid receptor 1. In words: The compound was tested for Ki value against rat whole brain P2 membrane preparation in absence of enzyme inhibitor PMSF. A digest of the protocol: as §3
Assay [7] relates to Mus musculus. The assay can be described thus: The compound tested in vivo for antinociception as measured by tail flick response(TF) activity at 30 mg/kg. The class given is functional. A digest of the protocol:
as §1

For assay [8], the system named is Mus musculus. In words: The compound tested in vivo for inhibition of spontaneous activity(SA)at 30 mg/kg. The class given is functional. Also on record: scale not given: the % may be the effect or the level left. A digest of the protocol:
as §1

In assay [9] the test system is Mus musculus. In words: The compound tested in vivo for ring immobility (RI)a. In kind it is functional. A digest of the protocol: as §2

Each structure is given as a SMILES string.

As a reminder, the ED50 is the dose that gives a 50% effect, or the effect in half of the subjects. The term Ki denotes the dissociation constant of the complex between target and ligand, obtained from inhibition or displacement.

T1 sequence (P20272 whole entry): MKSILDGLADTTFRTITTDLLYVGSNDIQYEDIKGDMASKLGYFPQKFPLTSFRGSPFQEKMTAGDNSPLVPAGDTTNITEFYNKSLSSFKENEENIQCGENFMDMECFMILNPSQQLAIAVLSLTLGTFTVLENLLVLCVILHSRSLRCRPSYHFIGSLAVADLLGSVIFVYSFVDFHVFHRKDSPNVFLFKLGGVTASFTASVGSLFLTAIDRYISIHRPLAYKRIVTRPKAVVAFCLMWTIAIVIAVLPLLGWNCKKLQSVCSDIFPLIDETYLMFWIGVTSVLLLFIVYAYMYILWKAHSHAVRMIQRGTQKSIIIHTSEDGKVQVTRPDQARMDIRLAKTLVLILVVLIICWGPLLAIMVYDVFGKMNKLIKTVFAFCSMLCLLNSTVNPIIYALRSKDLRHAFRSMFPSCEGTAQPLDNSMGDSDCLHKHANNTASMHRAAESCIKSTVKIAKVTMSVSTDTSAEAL

On to `CCCCC/C=C\C/C=C\C/C=C\C/C=C\CCCNC(=O)NCC`, for which the ED50 in the assay on Mus musculus [1] came out at 2.8 mg/kg; in the assay on Mus musculus [2], 19.9 mg/kg; in the assay on Mus musculus [4] it was 3.3 mg/kg; in the assay on Mus musculus [5] it was 16.2 mg/kg. Besides, on Cannabinoid receptor 1 [3], the Ki worked out at 156 nM.

As for `CCCCC/C=C\C/C=C\C/C=C\C/C=C\CCCNC(=O)NC(C)C`, the inhibition constant Ki on Cannabinoid receptor 1 [6] amounted to 204 nM; on Cannabinoid receptor 1 [3], 131 nM. Also, the ED50 in the assay with Mus musculus [1] came to 5.8 mg/kg; in the assay with Mus musculus [2], 38 mg/kg; in the assay on Mus musculus [4], 2.4 mg/kg; in the assay with Mus musculus [5], 1.28 mg/kg.

As for `CCCCC/C=C\C/C=C\C/C=C\C/C=C\CCCCOCC(C)C`, on Cannabinoid receptor 1 [3], the Ki was determined as 2480 nM.

`CCCCC/C=C\C/C=C\C/C=C\C/C=C\CCCNC(=O)NCCOC` registered an ED50 with Mus musculus [2] of 3 mg/kg. Moreover, the Activity worked out at 32% in the assay with Mus musculus [7] and 69% with Mus musculus [8]. Moreover, the Ki on Cannabinoid receptor 1 [3] worked out at 746 nM.

`C=CCOCCCC/C=C\C/C=C\C/C=C\C/C=C\CCCCC`: the inhibition constant Ki at Cannabinoid receptor 1 [3] amounted to 1170 nM.

Consider `CCCCC/C=C\C/C=C\C/C=C\C/C=C\CCCCOCC`, for which the inhibitory constant (Ki) at Cannabinoid receptor 1 [3] was determined as 2200 nM.

On to `CCCCC/C=C\C/C=C\C/C=C\C/C=C\CCCNC(=O)OCCF`, for which the Activity worked out at 20% in the assay with Mus musculus [7] and 18% in the assay with Mus musculus [8]. On Cannabinoid receptor 1 [3], the Ki worked out at 331 nM.

In the case of `CCCCC/C=C\C/C=C\C/C=C\C/C=C\CCCNC(=O)NCCF`, the Ki at Cannabinoid receptor 1 [6] came out at 52 nM; on Cannabinoid receptor 1 [3], 55 nM. Moreover, the 50% effective dose (ED50) is 4.48 mg/kg with Mus musculus [9], 3.5 mg/kg with Mus musculus [1], 6.4 mg/kg in the assay on Mus musculus [4] and 0.85 mg/kg in the assay with Mus musculus [5].

Take `C#CCOCCCC/C=C\C/C=C\C/C=C\C/C=C\CCCCC`: on Cannabinoid receptor 1 [3], the Ki was 1580 nM.

As for `CCCCC/C=C\C/C=C\C/C=C\C/C=C\CCCCOCC1CC1`, the Ki at Cannabinoid receptor 1 [3] stood at 578 nM.

Consider `CCCCC/C=C\C/C=C\C/C=C\C/C=C\CCCCOC(=O)NCC`, for which, on Cannabinoid receptor 1 [3], the Ki was determined as 2200 nM.

For the molecule `CCCCC/C=C\C/C=C\C/C=C\C/C=C\CCCNC(=O)NC`, the ED50 was 9.9 mg/kg in the assay with Mus musculus [1], 4.51 mg/kg in the assay on Mus musculus [2], 12.3 mg/kg with Mus musculus [4] and 2.2 mg/kg in the assay on Mus musculus [5]. Moreover, the inhibition constant (Ki) on Cannabinoid receptor 1 [3] was found to be 436 nM.

As to `CCCCC/C=C\C/C=C\C/C=C\C/C=C\CCCNC(=O)NCCC`, the values for the Ki at Cannabinoid receptor 1 [6] and at Cannabinoid receptor 1 [3] were 170 nM and 91 nM, respectively. The 50% effective dose (ED50) with Mus musculus [1] was 7.2 mg/kg; with Mus musculus [2], 5.4 mg/kg; in the assay with Mus musculus [4] it was 8.9 mg/kg; in the assay on Mus musculus [5], 3.4 mg/kg.

With `CCCCC/C=C\C/C=C\C/C=C\C/C=C\CCCC(=O)NCCO` [ANANDAMIDE], the ED50 with Mus musculus [4] was found to be 6.2 mg/kg.

For the molecule `CCCCC/C=C\C/C=C\C/C=C\C/C=C\CCCCOCCC`, on Cannabinoid receptor 1 [3], the Ki was found to be 1080 nM.

In the case of `CCCCC/C=C\C/C=C\C/C=C\C/C=C\CCCCOC(C)CC` (stereo not given), the inhibition constant Ki on Cannabinoid receptor 1 [3] worked out at 1310 nM.

For `CCCCC/C=C\C/C=C\C/C=C\C/C=C\CCCCOCCO`, the inhibition constant (Ki) on Cannabinoid receptor 1 [3] worked out at 797 nM.

For `CCCCC/C=C\C/C=C\C/C=C\C/C=C\CCCCOC(C)C`, the Ki on Cannabinoid receptor 1 [3] stood at 871 nM.

For `CCCCC/C=C\C/C=C\C/C=C\C/C=C\CCCNC(=O)NCCO`, the median effective dose (ED50) with Mus musculus [1] stood at 3.1 mg/kg; with Mus musculus [2], 3.9 mg/kg; in the assay with Mus musculus [4], 4 mg/kg; in the assay with Mus musculus [5] it was 2.6 mg/kg. Also, at Cannabinoid receptor 1 [3], the inhibition constant (Ki) was found to be 347 nM.

For the molecule `CCCCC/C=C\C/C=C\C/C=C\C/C=C\CCCNC(=O)NCC(C)C`, the Activity in the assay with Mus musculus [7] came to 26%; in the assay on Mus musculus [8] it was 59%. Further, on Cannabinoid receptor 1 [3], the Ki was determined as 335 nM.

Turning to `CCCCC/C=C\C/C=C\C/C=C\C/C=C\CCCCOC(=O)NCCC`, the inhibition constant (Ki) at Cannabinoid receptor 1 [3] was determined as 471 nM.

Take `CCCCC/C=C\C/C=C\C/C=C\C/C=C\CCCCOC`: the Ki at Cannabinoid receptor 1 [3] turned out to be 4260 nM.

Turning to `CCCCC/C=C\C/C=C\C/C=C\C/C=C\CCCCOC(=O)NC(C)C`, the inhibition constant Ki at Cannabinoid receptor 1 [3] was 995 nM.

As to `CCCCC/C=C\C/C=C\C/C=C\C/C=C\CCCNC(=O)OCC`, the Activity is reported as 5% in the assay with Mus musculus [7] and 36% in the assay with Mus musculus [8]. Besides, on Cannabinoid receptor 1 [3], the Ki was 218 nM.

In the case of `CCCCC/C=C\C/C=C\C/C=C\C/C=C\CCCNC(=O)OC(C)C`, the results for the Activity with Mus musculus [7] and with Mus musculus [8] were 3% and 35%, respectively. In addition, on Cannabinoid receptor 1 [3], the Ki is 1230 nM.

Turning to `CCCCC/C=C\C/C=C\C/C=C\C/C=C\CCCCOCCF`, the Ki at Cannabinoid receptor 1 [3] stood at 885 nM.

Regarding `CCCCC/C=C\C/C=C\C/C=C\C/C=C\CCCCOCCCC`, the Ki at Cannabinoid receptor 1 [3] was determined as 1710 nM.

(Values after ChEMBL document CHEMBL1132228, “Unique analogues of anandamide: arachidonyl ethers and carbamates and norarachidonyl carbamates and ureas” (J Med Chem, 1999).)
